Results reported in ChEMBL document CHEMBL4513216, “Probing the Open Global Health Chemical Diversity Library for Multistage-Active Starting Points for Next-Generation Antimalarials” (ACS Infect Dis, 2020).

Experiment: Toxicity liver stage against HepG2, at 10uM
Type: cell-based
Design: test concentration 10 uM, cell line HepG2-A16-CD81EGFP
Conditions: human, HepG2-A16-CD81EGFP cells; read-out: INHIBITION
Procedure, shortened: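 Uninfected HepG2-A16-CD81EGFP cells, 3 × 10^3 per well, 1536-well, plated on prespotted compound at 10 μM final, parasite-free screening media added to match infected plates; puromycin 10 μM positive, DMSO 0.5% negative; run in parallel with 48 h PbLuc assay at 37 °C, 5% CO2; viability by CellTiter-Glo luminescence, normalized to controls.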

Point of comparison: `Cc1ccc(Nc2cc(N3CCN(S(C)(=O)=O)CC3)nc(C)n2)cc1`, cytotoxicity at 10 µM 6.91%. Against it:
- CCC1CCc2c(c3ccccc3[nH]c2=O)O1 (stereo not drawn) — lower, -1.1%
- CCN(CC)S(=O)(=O)c1ccc(CCC(=O)NCc2cc(C)on2)cc1 — lower, -3.09%
- COc1ccc(CN2C[C@@H](F)[C@@H](OCc3nc4ccccc4[nH]3)C2)cn1 — lower, -2.59%
- CC(C)(C)c1coc([C@@H]2COCCN2Cc2c[nH]c3ccccc23)n1 — lower, -1.23%
- Cc1cc(C(=O)N2CCOC[C@H](Oc3cnccn3)C2)c(C(F)(F)F)o1 — lower, -1.13%
- COCCn1ccc2ccc(C(=O)O)cc21 — lower, -9.13%
- O=C(C1CC(=O)N(c2n[nH]c3cc(Br)ccc23)C1)N1CCCC1 (stereo not drawn) — lower, -11.2%
- O=C(NCCC(O)c1cccs1)c1ccc(Br)o1 (stereo not drawn) — lower, -15.2%
- Cn1nnc2c(N3CC(C(=O)NCCC4=CCCCC4)C3)ncnc21 — higher, 8.41%
- Cc1cccc(C(=O)N2CCCSCC2CN2CCCC2)c1 (stereo not drawn) — higher, 8.77%
- O=C1CCC2(CCCN(C(=O)Cc3cccs3)C2)N1 (stereo not drawn) — lower, 3.76%
- CN(C)C(=O)CN1CCC2(CCN(C(=O)N(C)C)CC2)C1=O — lower, 0.611%
- O=c1cc(CN2CCCC2)nc2n1CCCN(Cc1ccoc1)C2 — lower, -123%
- Cc1cc(CN2CCC3(CC2)COC(COc2ccccn2)C3)no1 (stereo not drawn) — lower, 5.8%
- CC(NC(=O)OC(C)(C)C)c1nnc(S(=O)(=O)Cc2ccc(Cl)cc2)o1 (stereo not drawn) — lower, -8.92%
- CCOc1c(Cl)cc(Cl)cc1CNCCCn1ccnc1 — lower, -1.32%
- Cc1c(C(=O)O)nnn1Cc1cccc(C(F)(F)F)c1 — lower, -2.93%
- Cc1ccc(Sc2ccc(N3CCCC(C(=O)O)C3)nn2)cc1 (stereo not drawn) — lower, -8.71%
- COCCCN1C(=O)CC(N2CCN(c3ccc(F)cc3)CC2)C1=O (stereo not drawn) — lower, 2.57%
- CC(C)Sc1nnc(CCNC(=O)OC(C)(C)C)o1 — higher, 14.3%
- CC(=O)NCCN1CCC(c2cccs2)CC1 — lower, -22.6%
- COc1cccc2ccn(CCC(=O)N3CCCC(C(=O)O)C3)c12 (stereo not drawn) — lower, -9.42%
- Cc1cccn2c(=O)cc(OC(=O)c3ccccc3)nc12 — lower, 0.64%
- Cc1nc(C)n(CC2CN(c3ncccn3)Cc3nccn3C2)n1 (stereo not drawn) — lower, -8.5%
- Cn1cc(CN2CC3(CCN(C(=O)c4ccoc4)C3)C2)cn1 — lower, -8.45%
- CCNC(=O)c1nnn(Cc2ccccc2)c1OC — lower, 4.62%
- COc1ccc(C(C)N(C)Cc2c(C(C)(C)C)[nH]c3ncccc23)cc1 (stereo not drawn) — lower, -0.0612%
- Nc1ncnc2nc(C3CCN(C(=O)Cc4ccc(F)cc4)C3)ccc12 (stereo not drawn) — lower, 1.76%
- CC(C)c1ncc(CN2CCCC2c2[nH]ncc2C(=O)N(C)C)cn1 (stereo not drawn) — lower, 0.974%
- CC(=O)NCc1nccnc1C1CCN(C(=O)c2cc[nH]n2)CC1 — lower, -6.74%
- CN1CCN(C(=O)C2CCN(c3cccnn3)C2)CC1 (stereo not drawn) — lower, -32.4%
- CC(C)N(Cc1ccccc1)C(=O)c1cc(C2CCCN2C)ccn1 (stereo not drawn) — lower, -18.7%
- O=C(Nc1nncs1)c1ccc(O)nc1 — lower, -6.37%
- CCOc1ccccc1CCNC(=O)NCC(O)c1ccsc1 (stereo not drawn) — lower, -2.23%
- N#Cc1cn(C2CC2)c(=O)n(Cc2noc(-c3ccsc3)n2)c1=O — lower, 0.836%
- COCCCNC(=O)Nc1c(C)cccc1C(C)C — lower, 2.66%
- Cc1nc(C(C)C)sc1C(C)N(C)C(=O)c1ccc(=O)n(C)n1 (stereo not drawn) — lower, -1.94%
- CNS(=O)(=O)CC(=O)NCc1cc2c(s1)CCC(C)(C)C2 — lower, 3.15%
- CCN(CCNC(=O)Nc1nnc(C)s1)C(=O)OC(C)(C)C — lower, -9.41%
- O=C1CCCN1CCN1CCCCC1Cn1cncn1 (stereo not drawn) — lower, -0.225%
- O=C(O)c1csc(S(=O)(=O)N2CCN(Cc3ccc(Cl)cc3)CC2)c1 — lower, 4%
- CC(C)(C)S(=O)(=O)CCNC(=O)c1ccc2cc[nH]c2c1 — lower, -2.61%
- O=C(c1ccc2c(c1)CCC2)N1CCCCC1C1OCCO1 (stereo not drawn) — lower, 0.197%
- COc1ncccc1CNCc1c(C(C)C)nn(C)c1N(C)C — lower, -5.91%
- CN(Cc1ccc(Cl)s1)C(=O)COc1cccc(C(N)=O)c1 — lower, -2.83%
- Cc1noc(CN(CCc2cccs2)Cc2cccc(C#N)c2)n1 — lower, 2.27%
- COCCOCC(=O)Nc1cc(C)ccc1F — lower, 3.91%
- CC(C)c1ccc(C(=O)N2CCOCC2CC(=O)c2ccco2)cn1 (stereo not drawn) — higher, 6.93%
- CC(C)NC(=O)c1nnn(-c2cccc(F)c2)c1C1CC1 — lower, -0.0198%
- O=C(NCCc1cccs1)N1CCCC1CCCO (stereo not drawn) — lower, 5.82%
- CS(=O)(=O)CCCSc1n[nH]c(-c2ccc3c(c2)CCC3)n1 — lower, -0.0422%
- O=c1[nH]nc2n1CCN(S(=O)(=O)c1ccccc1Cl)C2 — lower, 3.61%
- O=C(CC(F)(F)F)NCC(O)c1ccc2ccccc2c1 (stereo not drawn) — lower, -4.06%
- COc1ccc(C(=O)CCc2nc(C3CC3)no2)cc1F — lower, -2.89%
- CC(=O)N1CCCN(C(C)c2ccc(Br)cc2)CC1 (stereo not drawn) — higher, 7.89%
- O=S(=O)(NC1CCC2(CC1)OCCO2)c1ccccc1Br — lower, -9.01%
- COc1ccc(OC)c(CCNc2ncc(S(N)(=O)=O)s2)c1 — lower, 3.75%
- Cc1cc(CN(C)Cc2cc3c(cc2OC(F)F)OCO3)on1 — lower, 0.658%
- COc1ccc(OCC(=O)NC(C)c2ccc(F)cc2)c(C(=O)O)c1 (stereo not drawn) — lower, 2.89%
- O=S(=O)(CCN1CCOC(Cn2cncn2)C1)c1ccccc1 (stereo not drawn) — lower, -9.78%
- Cc1cnc(CNc2c(F)cccc2-n2cccn2)o1 — higher, 15.6%
- CC(C)OCCOCc1cccc(NC(=O)NCCn2ccnc2)c1 — lower, -4.63%
- CCOCCC(=O)Nc1cccc(Oc2ccccn2)c1 — higher, 8.32%
- CN(Cc1cnn(C)c1)C(=O)c1ccc(=O)n(C)n1 — lower, -7.87%
- C[C@@H](CO)Nc1nccc(-c2cnc3sc(Cl)cn3c2=O)n1 — lower, 2.52%
- COc1ccccc1OC1CCN(c2nc(N)nc3[nH]cnc23)CC1 — lower, 2.94%
- CCC(C(=O)NC1CCN(S(C)(=O)=O)CC1)n1cccn1 (stereo not drawn) — lower, -2.42%
- O=C(c1ccccc1)C1CCN(C(=O)CC2COCCN2)CC1 (stereo not drawn) — lower, -163%
- Cc1cc(C)n(CC2(CNC(=O)C(c3ccc(F)cc3)N(C)C)CC2)n1 (stereo not drawn) — lower, 0.438%
- O=c1n(CC2CCCCO2)nc(CC2CCNCC2)n1-c1ccccc1 (stereo not drawn) — lower, -6.66%
- COc1ccc(-n2nc(C(C)C)nc2Cn2cncn2)cc1 — lower, 4.22%
- CCOc1cccc(C(=O)N2CCCn3nc(CCC(=O)O)cc3C2)c1 — lower, -3.43%
- CN1CCN(C(=O)c2ccc3c(c2)nc(N2CCOCC2)n3C)CC1=O — lower, 1.22%
- CC(C)c1noc(-c2ccc(NCc3noc(C(C)C)n3)nc2)n1 — lower, -6.49%
- CCc1ccc(CNC(=O)CCc2nnc(-c3ccc(C)s3)o2)nc1 — lower, -3.65%
- CSCCN1CCC(NC(=O)OC(C)(C)C)CC1 — higher, 12.3%
- COc1cccc(CN(C)Cc2nc3cc(C)ccc3[nH]2)c1O — lower, 2.74%
- O=C(CCN1CCN(c2ccc3nncn3n2)CC1)N1CCCCC1 — lower, -6.73%
- COC(=O)C(NC(=O)C1CCC1)c1cc(F)ccc1F (stereo not drawn) — lower, 5.54%
- NC(=O)COc1ccc(C(=O)N2CCCC(n3ccnc3)C2)cc1 (stereo not drawn) — lower, -13%
- COc1cccc2cc(CNCc3ccnc(N4CCCCC4)c3)oc12 — lower, -0.381%
- Cn1nc2c(cc1=O)CN(Cc1nc(-c3ccccn3)no1)CC2 — lower, -3.51%
- COc1cccc(OCC(=O)NS(=O)(=O)c2cccnc2)c1 — lower, -12.1%
- Cc1csc(CNCc2c(C)nn(C)c2N2CCOCC2)n1 — lower, -9.07%
- Cn1ncc2c(=O)[nH]c(CN3CCCC3c3ccsc3)nc21 (stereo not drawn) — lower, -18%
- Cc1nc(C)n(C2CCCN(C(=O)c3sccc3C)C2)n1 (stereo not drawn) — lower, -8.93%
- CCc1noc(CN2CCC(c3ccnn3CCO)CC2)n1 — lower, -11%
- CCc1nc(CN2CCCN(C(=O)CC(F)(F)F)CC2)cs1 — lower, -18.9%
- Cc1csc(N2CCCN(C(=O)c3c(C)noc3C)CC2)n1 — lower, -10.6%
- Cc1cc(OCC(=O)N2CCCC(c3nccs3)C2)no1 (stereo not drawn) — lower, 0.953%
- CC(C(=O)N1CCOCC1)n1cncn1 (stereo not drawn) — lower, -1.45%
- Cc1nccc(C(=O)NC(COCC(C)C)c2ccco2)n1 (stereo not drawn) — lower, -10.7%
- Cc1csc(C2CCCCN2C(=O)c2cc(Cl)c[nH]2)n1 (stereo not drawn) — lower, -6.73%
- CCc1nnc(CNC2CCc3nc(C(C)C)nn3C2)o1 (stereo not drawn) — lower, -20.6%
- Cc1cnn(CCC(=O)N2CCCC(c3ccn[nH]3)C2)c1 (stereo not drawn) — lower, -8.25%
- CCc1n[nH]c(C2CN(C(=O)c3ncoc3CC)CCO2)n1 (stereo not drawn) — lower, 0.567%
- Cn1ccc(C(=O)NCc2ccc(CN3CCCCC3)cc2)cc1=O — lower, -12.4%
- CCc1nc(C)c(C(=O)NCCN2CCCC2)s1 — lower, 1.94%
- CS(=O)(=O)N1CCC(NC(=O)COc2ccccc2Cl)CC1 — lower, -1.99%
- COc1ncccc1NC(=O)NC1CCCN(c2ncccn2)C1 (stereo not drawn) — lower, -28.8%
- CN(CC(=O)N1CCCCC1c1nc(C(C)(C)C)cs1)C1CC1 (stereo not drawn) — lower, -2.77%
- COc1cccc(CN2CCCC2Cn2nc(C)nc2C)c1 (stereo not drawn) — lower, 0.665%
- Cc1ccc(CCC(=O)N2CCCC(n3cncn3)C2)c(C)c1 (stereo not drawn) — lower, 1.8%
- Cc1noc(C(C)C)c1C(=O)NCCCOC(C)C — lower, -9.83%
- Cc1ccc(CN2CCCC3(CCC(=O)N3)CC2)s1 (stereo not drawn) — lower, -5.84%
- O=C(C[C@@H]1COC[C@H]2CN(C(=O)c3cccnc3)C[C@@H]12)N1CCCC1 — lower, -118%
- CN(C)CCO[C@H]1CN(C(=O)c2cccs2)[C@@H]2COC[C@H]12 — lower, -3.83%
- O=C(c1cnccn1)N1CCCC2(CCN(Cc3cccnc3)C2)C1 (stereo not drawn) — lower, -129%
- CCN1CC[C@@]2(C(=O)N3CCOCC3)CCN(C(=O)NC)CC[C@@H]12 — lower, -12.7%
- Cc1ncsc1CN1CCO[C@H]2[C@H](Oc3ccccn3)CC[C@@H]21 — lower, -0.762%
- Cc1cccc(CN2C(=O)CC[C@H]3[C@@H]2CCN3CC(=O)N(C)C)n1 — lower, -71.7%
- CCCS(=O)(=O)N1C[C@@H]2C[C@H](C(=O)N3CCOCC3)[C@H](C1)O2 — lower, -1.95%
